The list is not random: actives were taken first. Their share in the collection is about 9.8%.
PMI act hi M6P: activators of human phosphomannose isomerase at near-saturating mannose 6-phosphate; 0.34% of 190,000 active; coupled PMI enzyme assay, resazurin fluorescence, 20 min; hits give high values; 1 = untreated enzyme, 0 = substrate-free blank; AID 1216; P34949; activation factor at 20 µM;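 active = activation factor of 2 or more at 20 µM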
Target sequence (P34949 whole entry, looked up): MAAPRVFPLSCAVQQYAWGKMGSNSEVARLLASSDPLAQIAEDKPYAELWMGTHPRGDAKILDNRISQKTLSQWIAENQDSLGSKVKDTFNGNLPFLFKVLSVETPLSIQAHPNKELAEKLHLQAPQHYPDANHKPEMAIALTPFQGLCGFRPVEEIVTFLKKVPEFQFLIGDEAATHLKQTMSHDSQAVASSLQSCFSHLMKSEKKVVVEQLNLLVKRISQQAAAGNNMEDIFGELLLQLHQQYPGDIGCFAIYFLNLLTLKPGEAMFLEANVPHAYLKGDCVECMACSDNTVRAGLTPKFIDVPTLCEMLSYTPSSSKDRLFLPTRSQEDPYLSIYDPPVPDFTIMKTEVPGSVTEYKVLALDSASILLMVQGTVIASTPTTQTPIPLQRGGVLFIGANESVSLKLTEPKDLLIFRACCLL
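assay system = human phosphomannose isomerase with PGI, G6PDH, diaphorase coupling enzymes | quantity = 15 ng/mL PMI | incubation = enzyme reaction with compound 20 min at room temperature | medium = HEPES pH 7.4 buffer with MgCl2 and Tween-20 | compound dosing = one concentration, 20 µM, in 1% DMSO | measured by = Diaphorase-driven resazurin-to-resorufin fluorescence, excitation 544, emission 590 nm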
PMI act: activators of human phosphomannose isomerase; activation factor at 20 µM; 0.005% of 190,000 active; P34949; AID 1214; purified human PMI, coupled resazurin fluorescence, 20 min; hits give high values; 1 = vehicle control, 0 substrate-free wells;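 active = activation factor of 2 or more at 20 µM, relative to plate controls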
m-calpain inh: calpain II (pig) inhibition; inhibition, % at 16 µM; purified calpain II, fluorogenic peptide substrate, 30 min; 0.37% of 220,000 active;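 active = inhibition above about 50%, limit read from the data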
Lmaj promast: inhibitors of Leishmania major promastigote growth; Leishmania major promastigotes, resazurin fluorescence viability; inhibition, % at 10 µM; 9% of 200,000 active; AID 1063; in the data active = inhibition above about 50%;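 also: promastigotes grown with compound for 44 hours at 28 °C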
WT yeast gro inh: growth inhibition of WT yeast, mitochondrial fusion screen; mitochondrial fusion phenotypic screen, WT strain; inhibition, % at 10 µM; 2.1% of 190,000 active; AID 1362; in the data active = inhibition above about 58%; tested in S. cerevisiae
Rad51 HR inh: Rad51 (human) homologous recombination inhibition; hRad51 DNA strand exchange, fluorescence dequenching; inhibition, % at 10 µM; 0.085% of 200,000 active;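 active = inhibition above 40% at the single screening dose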;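 also: 0% = DMSO control wells and 100% = blanks with heterologous ssDNA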
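material = hRad51 filaments on single-stranded DNA | reagent = Donor/quencher-labelled 47-bp dsDNA substrate | compound = 10 µM final, single point | schedule = strand-exchange reaction 15 min at room temperature | measured by = fluorescein emission 520 nm, excitation 485 nm | read-out basis = % inhibition versus plate control and blank means | benchmarks = plate controls and plate blanks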
* hit, by the source's call; i = inactive; . = no result given.

SMILES | PMI act hi M6P | PMI act | m-calpain inh | Lmaj promast | WT yeast gro inh | Rad51 HR inh
CCSC1=N/C(=C\c2ccc3c(c2)OCO3)C(=O)S1 | 0.9 | 0.9 | -22.4 | -1.5 | -8.7 | -1.9
CCN(CC)CCC#CC(O)(c1ccccc1)c1ccccc1 | 1.2 | 1.1 | 8.9 | 5.1 | -11.1 | 4.0
C=CCOc1ccc2c(c1)c(=O)cc(C(=O)O)n2CC | . | . | -39.3 | . | . | 3.5
C/C(=N/NC(=O)C(O)(c1ccccc1)c1ccccc1)c1ccc([N+](=O)[O-])o1 | 1.3 | 1.3 | 0.3 | 96.2* | -2.3 | -103.5
N/C(Cn1cncn1)=N\NC(=O)C(=O)Nc1cccc(C(F)(F)F)c1 | 0.9 | 0.9 | -19.9 | -4.3 | 0.1 | 1.3
COC(=O)c1c(CCl)noc1C(=O)NCC1CCCO1 (centres undefined) | 0.9 | 1 | 19.2 | 100.5* | -10.3 | -7.0
CC(C)C(=O)NNC(=O)c1ccccn1 | 0.8 | 0.7 | -6.0 | -2.4 | -2.7 | 9.9
O=C(CNC(=O)c1ccccc1)N/N=C/c1ccc([N+](=O)[O-])o1 | 0.9 | 1 | -7.5 | 99.3* | -12.7 | .
O=C(Nc1c2c(nn1-c1ccc(F)cc1)CS(=O)(=O)C2)c1ccc(S(=O)(=O)N2CCOCC2)cc1 | 1 | 1.1 | 21.5 | -1.9 | 19.0 | -17.0
Cc1ccc(NC(=O)N(Cc2cccnc2)Cc2ccco2)cc1C | 1 | 1 | -12.6 | 92.3* | 23.3 | 1.6
O=Cc1ccccc1OCc1nnsc1Cl | 1 | 1 | -21.2 | 9.3 | -6.8 | 6.7
CC(C#N)(Nc1ccc(Cl)cc1)c1cccnc1 (centres undefined) | 1 | 1 | 20.4 | 70.2* | 6.5 | .
CCOc1ccc2c(c1)C(C)=CC(C)(C)N2C(=O)Nc1ccccc1F | 0.5 | 0.7 | -439.4 | 68.3* | -20.4 | -3.7
CCSc1nnc(NC(=O)COc2ccc3ccccc3c2)s1 | 0.9 | 0.9 | 8.0 | -9.2 | 83.7* | -1.7
COCCNC(=S)NCCCNc1nc2cc3c(cc2cc1C#N)OCO3 | 1.6 | 1.2 | i | 8.2 | 9.8 | 6.3
Cc1nn(C)c(C)c1CS(=O)(=O)c1ccccc1 | 1 | 1.1 | -6.0 | -2.1 | -4.3 | 6.2
Cc1ccc(Cl)cc1NC(=S)N(Cc1ccco1)C(C)c1cccs1 (centres undefined) | 1.1 | 1.1 | 16.4 | 27.5 | 43.9 | 9.4
CCc1nn(C(C)C(=O)NCCN2CCN(c3cccc(C)c3C)CC2)c(=O)c2cc3occc3n12 (centres undefined) | 0.9 | 0.8 | 3.7 | 84.5* | 57.8 | -6.1
Cn1c(CC(=O)Nc2ccc(Cl)c(Cl)c2)nnc1SCC(=O)NCc1ccccc1 | 1.1 | 1.1 | -21.9 | -6.7 | -8.7 | 5.6
CCN1/C(=C/c2cc[n+](C)cc2)C=Cc2cc(C)ccc21 | 0.3 | 0.5 | 9.8 | 100.5* | 70.3* | 1.2
O=C(Nc1cc(Br)ccc1O)c1cnn2c(C(F)F)cc(C3CC3)nc12 | 1 | 1 | 5.7 | 51.2* | 17.1 | -1.2
COc1ccc(/C=N/n2c(N)nc(-c3ccccc3)c2-c2ccccc2)cc1 | 0.9 | 0.8 | -36.3 | 56.6* | 21.1 | 7.4
CC(=O)/C(=N/Nc1ccccc1)Sc1nnc(CCc2ccccc2)n1-c1ccccc1 | 0.9 | 0.9 | -1.9 | 21.9 | 4.0 | 10.8
Cc1ccc(C)c(NC(=O)C(Sc2ncnc3ccccc23)c2ccccc2)c1 (centres undefined) | 0.9 | 0.9 | 21.1 | 73.0* | -0.5 | 2.8
CCCCCCNC(=O)CC(NS(=O)(=O)c1ccc(OC)cc1)C(C)C (centres undefined) | 1.1 | 1 | 4.4 | 2.9 | 7.3 | .
SMILES | PMI act hi M6P | PMI act | m-calpain inh | Lmaj promast | WT yeast gro inh | Rad51 HR inh
COc1ccc(N=C2SC(C(=O)N3CCN(c4ccc([N+](=O)[O-])cc4)CC3)CC(=O)N2C)cc1 (centres undefined) | 0.8 | 0.8 | -49.3 | 51.8* | 2.3 | -91.3
Cc1ccc(NCC(=O)Nc2cccc(S(=O)(=O)N(C)C)c2)c(Cl)c1 | 0.9 | 0.9 | 39.0 | 75.5* | 10.8 | -6.8
CC(C)(C)C(=O)n1nc(-c2ccccc2)oc1=O | 1 | 1 | -13.1 | -7.7 | -24.9 | 1.4
Cc1cccc(CSc2nnc(CCNC(=O)OC(C)(C)C)o2)c1 | . | . | -1.3 | . | . | .
Cc1ccc(C)c(NCC(O)c2ccccc2)c1 (centres undefined) | 0.9 | 1 | -6.7 | -2.3 | -5.8 | 3.5
Oc1ccccc1/C=N/Nc1ccnc(SCc2ccccc2)n1 | 0.8 | 0.8 | -0.6 | 96.2* | 7.4 | 12.6
Cc1cc(C)n(-c2nc3sc4c(c3c(=O)[nH]2)CCCC4)n1 | 1.1 | 1 | 8.1 | 99.2* | 73.2* | .
O=C(CSc1nn(-c2ccccc2)c(=S)s1)Nn1cnnc1 | 1 | 1.1 | -19.7 | -3.2 | 6.5 | .
Cc1ccc2nc(/C(C#N)=C\c3cc(O)ccc3[N+](=O)[O-])[nH]c2c1 | 0.6 | 0.9 | 25.9 | -2.7 | -8.0 | 1.4
Oc1ccccc1-c1nc(NCc2ccco2)c2ccccc2n1 | 0.8 | 0.8 | -33.6 | 28.6 | 4.7 | 8.1
c1ccc(Cn2c(-c3ccccc3)nc3nc4ccccc4nc32)cc1 | 1 | 1 | -122.8 | 84.0* | 8.4 | -2.3
O=C(c1nn2c(C(F)(F)F)cc(-c3cccs3)nc2c1Br)N1CCCc2ccccc21 | 1 | 0.8 | -40.0 | 69.5* | -5.9 | 9.3
CCOC(=O)/C(=C\c1ccc([N+](=O)[O-])o1)NC(=O)c1ccccc1 | 1.3 | 1.1 | 5.2 | 99.5* | -8.8 | -9.6
COc1ccccc1NS(=O)(=O)c1cccc(C(=O)OCc2nc3ccccc3s2)c1 | 0.9 | 0.8 | 20.5 | 90.4* | 37.5 | 7.6
COc1ccc(NC(=O)Cn2cnc3sc(C)c(S(=O)(=O)N4CCN(C)CC4)c3c2=O)cc1OC | 1 | 1 | -26.1 | 2.9 | -3.9 | 7.0
Fc1ccccc1C1c2cccn2CCN1C(=S)Nc1ccc(Br)cc1 (centres undefined) | 1 | 1 | 12.7 | 22.6 | 62.5* | 2.6
CC(C)c1ccc2oc(-c3cc(N)ccc3O)nc2c1 | 1.1 | 1.2 | 14.8 | -3.2 | 68.0* | 4.9
COc1ccccc1NS(=O)(=O)c1cccc(NC(=O)Cc2cccs2)c1 | 1 | 0.9 | 41.1 | 98.0* | -21.1 | 0.6
NC(=O)CC(NC(=O)Cc1ccc(Br)cc1)c1ccc(N2CCN(c3ccc(F)cc3)CC2)c([N+](=O)[O-])c1 (centres undefined) | . | . | -28.4 | . | . | -0.4
CCOC(=O)c1ccc(NC(=S)NCCc2ccccc2F)cc1 | 0.9 | 0.9 | 26.5 | 18.7 | 58.5* | 15.8
Cc1ccc(-n2c(SCC(=O)Nc3cccc(S(=O)(=O)NC4=NCCCCC4)c3)nc3ccccc3c2=O)cc1 | 1 | 0.9 | -91.3 | -2.4 | -1.1 | -1.1
CC(C)C(NC(=O)C12CC3CC(CC(C3)C1)C2)C(=O)O (centres undefined) | 0.9 | 0.8 | -31.7 | 52.1* | -34.7 | 2.1
COc1ccc(-c2csc(Nc3ccc(C)cn3)n2)cc1 | 0.9 | 1 | -6.2 | 12.2 | 58.1* | .
COc1cc2oc3ccccc3c2cc1N(CC(=O)N(C)C)S(=O)(=O)c1ccc(C)cc1 | 1 | 0.9 | -44.6 | 66.0* | -37.6 | 1.5
COc1ccc(NC(=O)/C=C/c2ccccc2[N+](=O)[O-])c(OC)c1 | 0.9 | 1 | 14.8 | -0.7 | 9.6 | 2.3
O=C(Nc1nnc(-c2ccco2)o1)c1ccc([N+](=O)[O-])s1 | 1.3 | 1.4 | -3.4 | 19.8 | -0.2 | -6.7
Cc1nn(C)cc1C(C)NCc1c(C(=O)N2CCCCCCC2)nc2ccc(Cl)cn12 (centres undefined) | 0.9 | 0.8 | 6.1 | 6.7 | 7.5 | .
